Screens deposited in PubChem BioAssay by several laboratories.
CYP2C19 inhib = blocks human cytochrome P450 2C19; P33261; CYP2C19 Supersomes, luciferin-H EGE luminescence, 30 min; inhibition, % at 5 µM; 21% of 96,000 active; AID 778;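 active = CYP2C19 inhibition above a set limit at 5 µM in the primary screen, cut at about 50% in these data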;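 note: plate controls were negative control wells for no effect and 2.5 mM tranylcypromine positive control for full effect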
HIV Rev-RRE inh = HIV Rev-RRE protein-RNA interaction inhibition; P05866; Rev peptide-RRE RNA binding, FRET; inhibition, % at 8 µM; 0.79% of 97,000 active; AID 704;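 active = inhibition above the screen-wide mean plus 3 SD, cut at about 35% in these data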;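 note: 0% = median DMSO wells and 100% = median Neomycin B control wells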
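Test system – labelled RRE RNA duplex and labelled Rev peptide · Reagent – labelled Rev peptide · Doses – one concentration, 8 µM nominal · Incubation – 5 + 15 min at 25 °C · Signal – FRET fluorescence readout · Read-out basis – % inhibition of FRET ratio versus controls · Control set – DMSO wells as 0% and neomycin B wells as 100% inhibition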
CYP2C9 inhib = inhibitors of human CYP2C9; P11712; CYP2C9 Supersomes, luciferin-H conversion, luminescence; inhibition, % at 5 µM; 20% of 96,000 active; AID 777;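 active = blocking of liver enzyme CYP2C9 beyond about 50% at 5 µM, limit read from the data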
Target sequence (P11712 whole entry, looked up): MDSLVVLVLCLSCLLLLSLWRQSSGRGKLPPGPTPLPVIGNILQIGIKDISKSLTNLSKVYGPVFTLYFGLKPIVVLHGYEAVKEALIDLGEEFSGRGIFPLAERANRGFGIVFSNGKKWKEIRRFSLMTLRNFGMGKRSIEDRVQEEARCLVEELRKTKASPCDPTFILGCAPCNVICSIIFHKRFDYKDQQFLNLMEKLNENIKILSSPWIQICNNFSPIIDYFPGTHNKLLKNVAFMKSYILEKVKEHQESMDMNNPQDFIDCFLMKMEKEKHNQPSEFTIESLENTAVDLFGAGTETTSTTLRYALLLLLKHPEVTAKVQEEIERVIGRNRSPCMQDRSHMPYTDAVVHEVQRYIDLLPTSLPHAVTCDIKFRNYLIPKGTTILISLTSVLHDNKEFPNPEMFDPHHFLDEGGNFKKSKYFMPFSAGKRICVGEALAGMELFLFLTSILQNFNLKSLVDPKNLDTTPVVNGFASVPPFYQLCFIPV
CYP2C9 activ = increases human cytochrome P450 2C9 activity. P11712. recombinant CYP2C9, luciferin-H conversion, luminescence; active compounds read high; factor 1 = untreated enzyme, 0 = blocked. activation factor at 5 µM. 1.4% of 96,000 active;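 active = activation factor of 2 or more for CYP2C9 at a 5 µM dose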;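 note: 0 = sulfaphenazole-blocked wells and 1 = vehicle-only wells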
CYP2C19 activ = cytochrome P450 2C19 (human) activation | P33261 | recombinant CYP2C19, luciferin-H EGE luminescence; active compounds read high; 0 = fully inhibited enzyme, 1 = untreated enzyme | activation factor at 5 µM | 96,000 tested, under 10 active | AID 1025;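 active = activation factor of at least 2 at 5 µM in the primary screen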;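 note: 0 = wells with 2.5 mM tranylcypromine and 1 = vehicle-only wells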
Cav32 inh = blocks human Cav3.2 T-type calcium channel | O95180 | Cav3.2-expressing cells, Fluo-4 calcium fluorescence FDSS; active compounds read low | B-score at 10 µM | 4% of 100,000 active | AID 449739;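 active = single-dose well whose peak fluorescence ratio is a statistical outlier from its plate by either plate-standardised score or position-corrected B-score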
An asterisk follows results filed as active; / = no result given. Rows were chosen to be rich in hits. Some 27% of all compounds tested hit in one or more screens of this group.

SMILES | CYP2C19 inhib | HIV Rev-RRE inh | CYP2C9 inhib | CYP2C9 activ | CYP2C19 activ | Cav32 inh
Cc1ccc(SCCNC(=S)Nc2ccccc2)cc1 | 34 | -2 | 10 | 0.9 | 0.7 | -6.1*
CCCNC(=S)Nc1ccc(Oc2ccccc2)cc1 | 68* | 2 | 42 | 0.6 | 0.3 | -1.1
COC(=O)c1ccc(N2CCOCC2)c(NC(=O)Nc2cccc(OC)c2)c1 | 24 | / | 71* | 0.3 | 0.8 | /
CCO[C@@H]1OC(C(=O)N2CCN(Cc3ccccc3)CC2)=C[C@H](c2ccccc2)[C@H]1CCCO | / | / | / | / | / | -0.66
CCOC(=O)N1CCN(C(=O)c2ccc3c(=O)n4c(nc3c2)CCCCC4)CC1 | 19 | 6 | 8 | 0.9 | 0.8 | 0.053
O=C(Nc1ccc(Nc2ccccc2)cc1)c1ccco1 | 67* | -3 | 82* | 0.2 | 0.3 | -0.93
Cc1ccccc1OC(=O)n1c(=S)oc2cc(Cl)ccc21 | 7 | 9 | 48 | 0.5 | 0.9 | -0.79
O=C(CSc1nc(-c2ccccc2)cc(=O)[nH]1)Nc1ccccn1 | -14 | -1 | 4 | 1 | 1.1 | 0.035
CCOC(=O)C1=C(CSc2nc(C)cc(C)c2C#N)OC(N)=C(C#N)C1c1ccccc1 (configuration not stated) | 75* | 16 | 81* | 0.2 | 0.3 | -5.5*
Cc1[nH]nc2ncc(C(=O)c3ccccc3O)cc12 | 25 | 4 | 34 | 0.7 | 0.7 | /
Cn1c(N)c(C(=O)CSc2nc3ccccc3n2-c2ccccc2)c(=O)n(C)c1=O | -9 | / | 4 | 1 | 1.1 | 0.36
COc1ccc(NC(=O)Cc2nn(C)c(=O)c3ccccc23)c2ncccc12 | 4 | / | 11 | 0.9 | 1 | /
CN=C(Nc1ccc(Cl)cc1)c1ccc(C(F)(F)F)cc1 | 80* | 14 | 25 | 0.7 | 0.2 | -1
COc1ccc(CCNS(=O)(=O)c2cn(C)c(=O)n(C)c2=O)cc1 | 29 | 9 | 5 | 1 | 0.7 | 0.35
Cc1cc2oc(=O)cc(Cn3ccnc3)c2cc1C | 100* | 1 | 57* | 0.4 | 0 | 0.88
Cn1c(SCc2ccc(F)cc2)nnc1-c1ccccn1 | 88* | 3 | 5 | 0.9 | 0.1 | /
CN(C)S(=O)(=O)c1ccc(C(=O)N2CCC(c3nc4ccccc4o3)CC2)cc1 | 0 | 9 | 14 | 0.9 | 1 | 2.2
O=C1c2[nH]nc(-c3ccccc3O)c2C(c2cccc(O)c2)N1Cc1ccco1 (configuration not stated) | 27 | 3 | 11 | 0.9 | 0.7 | -5*
COc1ccc(-c2c(NC(=O)C(C)C)n(C)c3ccccc3c2=O)cc1 | 47 | 3 | 35 | 0.6 | 0.5 | -1.3
Cc1noc(C)c1COc1cccc(C(=O)Oc2ccc3c(c2)OCO3)c1 | 67* | 16 | 88* | 0.1 | 0.3 | -3.1
CC(=O)c1c(C)[nH]c(C(=O)CSc2nnc(-c3ccc(Cl)cc3)n2CC2CCCO2)c1C (configuration not stated) | 9 | 6 | 11 | 0.9 | 0.9 | 1.2
CCOc1ccc2nc(SCC(=O)NC3CCS(=O)(=O)C3)[nH]c2c1 (configuration not stated) | 0 | 10 | -2 | 1 | 1 | 0.58
CCCS(=O)(=O)N1CCCC(C(=O)NCCN(C)Cc2ccccc2)C1 (configuration not stated) | 11 | 7 | 12 | 0.9 | 0.9 | 0.18
CC(C)(C)C(=O)Nc1nc(=S)ss1 | 33 | 3 | 92* | 0.1 | 0.7 | -5*
CC(NC(=O)CSc1nnc(-c2cccc(S(=O)(=O)N3CCCCC3)c2)o1)C12CC3CC(CC(C3)C1)C2 (configuration not stated) | 68* | -2 | 91* | 0.1 | 0.3 | -7*
C=CCNC(=O)CCNS(=O)(=O)c1ccc(Br)cc1 | 20 | 3 | -59 | 1.6 | 0.8 | -0.18
O=C(COc1ncnc2c(Cl)cc(Cl)cc12)NCCC1=CCCCC1 | 39 | 5 | 17 | 0.8 | 0.6 | -0.13
CCOc1ccc(OCCCCNCCN)cc1 | 6 | 11 | 4 | 1 | 0.9 | /
